Entries after “also recorded” stand apart in the source; their conditions may differ.
Assays:
[1] = Equilibrium solubility / slurry experiment at pH 1.2, phase of residue; type: physicochemical; details: pH 1.2 (0.1 N HCl)
How it was run: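 Equilibrium slurry of salt or free base in 0.1 N HCl, pH 1.2. Undissolved residue was characterized by DSC, TGA, PXRD profile fitting against the single-crystal structure, FESEM morphology, and FESEM-EDX chloride content to detect phase conversion, such as hydrochloride formation.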

Sk-Mel28 cells = assay: Flow cytometric analysis of cell cycle; type: cell-based, human; details: 48 h, concentration approx. IC50
[2] = Dissolution / intrinsic dissolution rate of pellets in pH 1.2; type: physicochemical; details: neat drug; for pure drug dissolution value: gastric pH 1.2 (0.1 N HCl)
How it was run: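 Run in 0.1 N HCl, pH 1.2, simulating gastric conditions, in a 500 mL medium over 3 h with sampling from 15 to 180 min. Read-outs were cumulative amount dissolved and intrinsic dissolution rate, quantified separately for each drug component from the salt. Salt batch was scaled up by ethanol drop grinding, with phase purity checked by PXRD profile fitting. Leftover solids were characterized afterwards.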

[3] = system: 2008, C13*, and Sk-Mel28 cell lines; assay: Flow cytometric analysis of cell cycle, statement for all three lines; type: cell-based, human; details: 48 h, versus untreated
2008 cells = assay: Flow cytometric analysis of cell cycle; type: cell-based, human; details: 48 h, concentration approx. IC50
C13* cells = assay: Flow cytometric analysis of cell cycle; type: cell-based, human; details: 48 h, concentration approx. IC50
[4] = system: BRAF^V600E melanoma cells Sk-Mel28; assay: Cytotoxicity screening; type: cell-based; details: Homo sapiens, SK-MEL-28
How it was run: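 Sk-Mel28 (human BRAF V600E melanoma) cells treated with test compound across a dose–response range. Survival percentage relative to control was read, and IC50 was taken from the curve. Two separate experiments were each run in duplicate, reported as mean ± SEM.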

[5] = cited from earlier work
[6] = system: ovarian cancer cell lines (A2780, 2008, A2780/CP, C13*); assay: Cytotoxicity screening, ovarian lines taken together; type: cell-based; details: Homo sapiens, read-out: IC50 range in ovarian cancer cell lines

| pure drug dissolution value [2] [mg cm^–2 min^–1] | Compound | solubility of the phase formed at pH 1.2 (in words) [1] | cells in G0G1 phase (Sk-Mel28 cells) [%] | cells in G2/M phase (Sk-Mel28 cells) [%] | cells in S phase (Sk-Mel28 cells) [%] | hypodiploid cells (sub-G1) (Sk-Mel28 cells) [%] | cells in G0G1 phase (2008 cells) [%] | cells in G2/M phase (2008 cells) [%] | cells in S phase (2008 cells) [%] | hypodiploid cells (2008 cells) [%] | cells in G0G1 phase (C13* cells) [%] | cells in G2/M phase (C13* cells) [%] | cells in S phase (C13* cells) [%] | hypodiploid cells (sub-G1) (C13* cells) [%] | further results |
| --- | --- | --- | --- | --- | --- | --- | --- | --- | --- | --- | --- | --- | --- | --- | --- |
| – | Cc1[nH]c2ccccc2c1CCNCc1ccc(/C=C/C(=O)NO)cc1.Cl [PAN·HCl] | high solubility | – | – | – | – | – | – | – | – | – | – | – | – | – |
| 80 | CC(C)(C)c1nc(-c2cccc(NS(=O)(=O)c3c(F)cccc3F)c2F)c(-c2ccnc(N)n2)s1 [DBF, dabrafenib] | – | 65.11 | 4.53 | 3.95 | 23.46 | 63.91 | 10.76 | 3.53 | 19.32 | 68.48 | 5.28 | 4.60 | 19.32 | cumulative drug dissolved, saturation value ([2]; pH 1.2, 500 mL): 12.18 mg/L; fold increase of hypodiploid cells [3]: ~4 fold |
| – | CC(C)(C)c1nc(-c2cccc(NS(=O)(=O)c3c(F)cccc3F)c2F)c(-c2ccnc(N)n2)s1.O [DBF·MH] | comparatively less soluble; also recorded: very poor | – | – | – | – | – | – | – | – | – | – | – | – | – |
| 10 | Cc1[nH]c2ccccc2c1CCNCc1ccc(/C=C/C(=O)NO)cc1 [PAN, panobinostat] | – | 42.53 | 18.73 | 5.17 | 30.07 | 37.98 | 9.99 | 6.78 | 42.32 | 47.46 | 10.27 | 6.85 | 30.15 | IC50 [4]: 45.3 ± 12 nM; cumulative drug dissolved at 15 min ([2]; pH 1.2, 500 mL, 15 min): 4.60 mg/L; cumulative drug dissolved at 180 min ([2]; pH 1.2, 500 mL, 180 min): 20.81 mg/L; pKa (indole NH) [5]: 8.4; IC50 [6]: 4 to 9 nM |
